# Test results: ChEMBL document CHEMBL3817823 (J Med Chem, 2016)
# The source made the active and inactive calls. No cut-off for these calls is given here.
# Tests used:
# [1] = target: Histone-lysine N-methyltransferase KMT5C (Homo sapiens) (UniProt Q86Y97); assay: Inhibition of SUV420H2 (unknown origin) at 1 to 50 uM by scintillation proximity assay
# [2] = target: Histone-lysine N-methyltransferase, H3 lysine-79 specific (Homo sapiens) (UniProt Q8TEK3); assay: Inhibition of DOT1L (unknown origin) at 1 to 50 uM by TCA precipitation assay
# Mus musculus [3] = assay: In vivo inhibition of SMYD2 expressed in human KYSE-150 cells xenografted in BALB/c nude mouse assessed as suppression of AHNAK methylation at 70 mg/kg, po administered qd for 3 days by dot-blot analysis relative to untreated control; assay type: functional
# How it was run: (§1)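 Mice with subcutaneous KYSE-150 tumor xenografts dosed orally once daily for 3 days (vehicle PEG 400/water 8:2), n = 12 per group; tumors then harvested and AHNAK methylation measured ex vivo by dot blot with SY46 antibody; group means ± SD, Student's t test versus vehicle.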
# KYSE-150 [4] = assay: Antitumor activity against human KYSE-150 cells xenografted in BALB/c mouse assessed as reduction in tumor weight at 500 mg/kg, po administered qd relative to control; assay type: functional, organism-based
# How it was run: (§2)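 Mice carrying subcutaneous KYSE-150 xenografts; dosing began day 4 after inoculation. Arms: vehicle (Solutol/ethanol/water 1:1:8 iv qd, plus saline iv once at day 4), inhibitor 500 mg/kg po qd, doxorubicin 10 mg/kg iv once at day 4, or the combination. Tumor area tracked (mean ± SEM); final tumor weight gives T/C; Dunn's method versus vehicle.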
# [5] = target: Protein N-lysine methyltransferase METTL21D (Homo sapiens) (UniProt Q9H867); assay: Inhibition of METTL21D (unknown origin) at 1 to 50 uM by TCA precipitation assay
# [6] = target: Histone-lysine N-methyltransferase PRDM9 (Homo sapiens) (UniProt Q9NQV7); assay: Inhibition of PRDM9 (unknown origin) at 1 to 50 uM by scintillation proximity assay
# [7] = target: DNMT3B-DNMT3L complex (Homo sapiens) (UniProt Q9UBC3+Q9UJW3); assay: Inhibition of DNMT3B/3L (unknown origin) at 1 to 50 uM by TCA precipitation assay; assay type: protein-complex assay
# [8] = target: N-lysine methyltransferase SMYD2 (Homo sapiens, UniProt Q9NRG4); assay: Binding affinity to SMYD2 (unknown origin) assessed as change in melting point at 100 uM by thermal shift assay
# Mus musculus [9] = assay: In vivo inhibition of SMYD2 expressed in human KYSE-150 cells xenografted in BALB/c nude mouse assessed as suppression of AHNAK methylation at 30 mg/kg, po administered qd for 3 days by dot-blot analysis relative to untreated control; assay type: functional; how it was run: as §1
# [10] = target: RNA 5'-monophosphate methyltransferase (Homo sapiens) (UniProt Q7Z5W3); assay: Inhibition of BCDIN3D (unknown origin) at 1 to 50 uM by scintillation proximity assay
# KYSE-150 cell line = assay: Induction of apoptosis in human KYSE-150 cells assessed as caspase 3/7 activation up to 20 uM after 2 days by […]; assay type: functional, cell-based
# Mus musculus [11] = assay: In vivo inhibition of SMYD2 expressed in human KYSE-150 cells xenografted in BALB/c nude mouse assessed as suppression of AHNAK methylation at 100 mg/kg, po administered qd for 3 days by dot-blot analysis relative to untreated control; assay type: functional; how it was run: as §1
# Mus musculus [12] = assay: In vivo inhibition of SMYD2 expressed in human KYSE-150 cells xenografted in BALB/c nude mouse assessed as suppression of AHNAK methylation at 30 to 100 mg/kg, po administered qd for 3 days by dot-blot analysis; assay type: functional, organism-based; how it was run: as §1
# [13] = target: Histone-lysine N-methyltransferase, H3 lysine-36 specific (Homo sapiens) (UniProt Q96L73); assay: Inhibition of NSD1 (unknown origin) at 1 to 50 uM by TCA precipitation assay
# Mus musculus [14] = assay: Time>IC50 for cellular methylation in BALB/c mouse at 10 mg/kg, po qd
# How it was run: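 Mice were dosed orally once daily at 10–100 mg/kg. Time at steady state with unbound exposure covering the cellular In-Cell Western AHNAK methylation IC50 was estimated.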
# [15] = Oral bioavailability in rat by LC/MS/MS analysis; assay type: ADME, organism-based; details: in vivo
# [16] = Blood clearance in rat at 0.4 mg/kg, iv bolus administration or 0.8 mg/kg, po by LC-MS/MS analysis; assay type: ADME, organism-based; details: whole blood
# KYSE-150 [17] = assay: Antitumor activity against human KYSE-150 cells xenografted in BALB/c mouse assessed as reduction in tumor weight at 10 mg/kg, iv administered once at day 4 relative to control; assay type: functional, organism-based; how it was run: as §2
# Mus musculus [18] = assay: Toxicity in human KYSE-150 cells xenografted BALB/c mouse assessed as body weight loss at 500 mg/kg, po administered qd in presence of doxorubicin relative to control; assay type: organism-based; details: in vivo
# How it was run: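 Mice bore subcutaneous KYSE-150-derived tumor xenografts; dosing began day 4 after inoculation. Groups: vehicle (Solutol/ethanol/water 1:1:8 iv qd plus saline iv at day 4); compound 500 mg/kg po qd; doxorubicin 10 mg/kg iv once at day 4; combination. Treatment-related body weight loss was recorded.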
# [19] = target: Protein arginine N-methyltransferase 7 (Homo sapiens) (UniProt Q9NVM4); assay: Inhibition of PRMT7 (unknown origin) at 1 to 50 uM by scintillation proximity assay
# KYSE-150 [20] = assay: Antitumor activity against human KYSE-150 cells xenografted in BALB/c mouse assessed as reduction in tumor area at 500 mg/kg, po administered qd relative to control; assay type: functional, organism-based; how it was run: as §2
# [21] = target: Histone-lysine N-methyltransferase SUV39H2 (Homo sapiens) (UniProt Q9H5I1); assay: Inhibition of SUV39H2 (unknown origin) at 1 to 50 uM by scintillation proximity assay
# A2780 = assay: Induction of apoptosis in human A2780 cells assessed as caspase 3/7 activation up to 20 uM after 2 days by […]; assay type: functional, cell-based
# Mus musculus [22] = assay: Time>IC50 for cellular methylation in mouse at 10 to 100 mg/kg, po qd
# [23] = target: Histone-lysine N-methyltransferase ASH1L (Homo sapiens) (UniProt Q9NR48); assay: Inhibition of ASH1L (unknown origin) at 1 to 50 uM by TCA precipitation assay
# Hepatocyte = assay: Clearance in rat hepatocytes at 1 uM measured up to 90 mins by LC-MS/MS analysis; assay type: ADME, cell-based
# [24] = target: Histone-lysine N-methyltransferase SETD7 (Homo sapiens) (UniProt Q8WTS6); assay: Inhibition of SETD7 (unknown origin) at 1 to 50 uM by scintillation proximity assay
# [25] = target: Protein N-lysine methyltransferase METTL21A (Homo sapiens) (UniProt Q8WXB1); assay: Inhibition of METTL21A (unknown origin) at 1 to 50 uM by TCA precipitation assay
# [26] = Effect on p53 protein levels in HEK293T cells by Western blot analysis; assay type: ADME, cell-based; details: human, hek-293t
# U2OS = assay: Potentiation of doxorubicin-induced apoptosis in human U2OS cells assessed as caspase 3/7 activation up to 20 uM after 2 days by […]; assay type: functional, cell-based
# Histone-lysine N-methyltransferase, H3 lysine-79 specific (Homo sapiens), sequence (Q8TEK3 whole entry, looked up): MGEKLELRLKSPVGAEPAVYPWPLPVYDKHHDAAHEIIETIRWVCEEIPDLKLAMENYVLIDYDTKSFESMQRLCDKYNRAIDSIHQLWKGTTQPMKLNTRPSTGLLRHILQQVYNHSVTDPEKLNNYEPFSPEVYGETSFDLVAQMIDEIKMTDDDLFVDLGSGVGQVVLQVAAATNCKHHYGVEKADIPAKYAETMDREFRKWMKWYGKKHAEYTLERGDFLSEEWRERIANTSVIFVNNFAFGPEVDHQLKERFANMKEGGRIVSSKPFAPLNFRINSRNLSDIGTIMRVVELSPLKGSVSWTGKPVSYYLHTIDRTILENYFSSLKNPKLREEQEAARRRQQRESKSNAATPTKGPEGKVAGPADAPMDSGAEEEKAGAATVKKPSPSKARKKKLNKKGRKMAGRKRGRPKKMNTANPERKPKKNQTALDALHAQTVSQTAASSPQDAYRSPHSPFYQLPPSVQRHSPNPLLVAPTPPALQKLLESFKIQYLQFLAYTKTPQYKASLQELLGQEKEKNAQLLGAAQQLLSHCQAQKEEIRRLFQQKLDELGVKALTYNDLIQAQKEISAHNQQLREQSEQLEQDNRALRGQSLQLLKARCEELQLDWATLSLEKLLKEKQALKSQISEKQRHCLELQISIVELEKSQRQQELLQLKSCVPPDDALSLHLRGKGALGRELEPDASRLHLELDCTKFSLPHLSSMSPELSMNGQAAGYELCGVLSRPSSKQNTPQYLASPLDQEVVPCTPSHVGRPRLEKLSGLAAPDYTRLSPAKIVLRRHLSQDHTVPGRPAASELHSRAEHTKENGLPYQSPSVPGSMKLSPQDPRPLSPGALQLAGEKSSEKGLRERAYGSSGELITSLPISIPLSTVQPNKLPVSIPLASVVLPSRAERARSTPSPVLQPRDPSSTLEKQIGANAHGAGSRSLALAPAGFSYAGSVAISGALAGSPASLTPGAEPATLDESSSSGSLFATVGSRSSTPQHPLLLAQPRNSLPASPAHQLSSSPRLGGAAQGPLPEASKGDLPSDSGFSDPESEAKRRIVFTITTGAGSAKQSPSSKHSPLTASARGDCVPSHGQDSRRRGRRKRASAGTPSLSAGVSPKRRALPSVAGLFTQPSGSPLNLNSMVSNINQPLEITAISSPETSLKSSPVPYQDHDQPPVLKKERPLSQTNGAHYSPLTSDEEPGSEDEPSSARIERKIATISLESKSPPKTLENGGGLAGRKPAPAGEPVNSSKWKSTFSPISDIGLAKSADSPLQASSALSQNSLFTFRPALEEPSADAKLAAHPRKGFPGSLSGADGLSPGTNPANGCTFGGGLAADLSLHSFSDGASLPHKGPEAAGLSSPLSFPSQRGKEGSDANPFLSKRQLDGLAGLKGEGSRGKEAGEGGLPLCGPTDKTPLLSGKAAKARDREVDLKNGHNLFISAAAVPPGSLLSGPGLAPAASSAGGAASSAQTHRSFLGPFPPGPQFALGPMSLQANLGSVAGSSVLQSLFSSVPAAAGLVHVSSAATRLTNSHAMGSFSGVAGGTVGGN
# N-lysine methyltransferase SMYD2, sequence (Q9NRG4 whole entry): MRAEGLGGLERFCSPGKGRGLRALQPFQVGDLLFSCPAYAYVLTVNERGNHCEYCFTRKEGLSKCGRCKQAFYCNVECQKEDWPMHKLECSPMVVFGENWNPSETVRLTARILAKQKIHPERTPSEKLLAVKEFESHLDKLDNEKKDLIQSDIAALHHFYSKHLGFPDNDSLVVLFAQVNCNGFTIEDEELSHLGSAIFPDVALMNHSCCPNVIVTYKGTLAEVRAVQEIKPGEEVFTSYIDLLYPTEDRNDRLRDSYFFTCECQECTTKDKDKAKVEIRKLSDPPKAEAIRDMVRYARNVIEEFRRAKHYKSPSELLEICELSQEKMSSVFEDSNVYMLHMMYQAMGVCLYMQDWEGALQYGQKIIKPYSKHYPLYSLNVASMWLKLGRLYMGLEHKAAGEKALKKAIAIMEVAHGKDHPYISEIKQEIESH
# Histone-lysine N-methyltransferase PRDM9 (Homo sapiens), sequence (Q9NQV7 whole entry): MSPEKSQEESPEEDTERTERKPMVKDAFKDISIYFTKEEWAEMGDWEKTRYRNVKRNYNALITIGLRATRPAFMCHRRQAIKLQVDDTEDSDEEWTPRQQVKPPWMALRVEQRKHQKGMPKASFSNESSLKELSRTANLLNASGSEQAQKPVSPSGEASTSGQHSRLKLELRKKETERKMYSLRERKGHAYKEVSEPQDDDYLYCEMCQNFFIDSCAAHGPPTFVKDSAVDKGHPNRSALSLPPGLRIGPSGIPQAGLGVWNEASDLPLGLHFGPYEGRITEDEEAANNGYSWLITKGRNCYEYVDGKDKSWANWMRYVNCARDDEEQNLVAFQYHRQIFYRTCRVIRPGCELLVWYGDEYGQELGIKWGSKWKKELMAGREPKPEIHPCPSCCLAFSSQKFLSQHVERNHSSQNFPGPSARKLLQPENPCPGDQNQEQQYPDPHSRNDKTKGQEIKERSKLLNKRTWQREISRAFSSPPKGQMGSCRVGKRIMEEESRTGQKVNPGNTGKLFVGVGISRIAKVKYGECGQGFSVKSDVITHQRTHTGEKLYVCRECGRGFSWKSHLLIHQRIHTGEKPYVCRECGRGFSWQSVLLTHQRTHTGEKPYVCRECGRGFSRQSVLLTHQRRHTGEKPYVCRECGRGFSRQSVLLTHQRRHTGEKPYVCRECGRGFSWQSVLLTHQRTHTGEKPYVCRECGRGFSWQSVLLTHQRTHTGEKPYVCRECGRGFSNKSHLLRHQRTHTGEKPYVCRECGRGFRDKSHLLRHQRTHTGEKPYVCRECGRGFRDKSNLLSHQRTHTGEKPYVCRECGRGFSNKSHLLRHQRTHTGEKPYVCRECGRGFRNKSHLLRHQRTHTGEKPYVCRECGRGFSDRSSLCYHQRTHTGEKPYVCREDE
# Histone-lysine N-methyltransferase SETD7 (Homo sapiens), sequence (Q8WTS6 whole entry): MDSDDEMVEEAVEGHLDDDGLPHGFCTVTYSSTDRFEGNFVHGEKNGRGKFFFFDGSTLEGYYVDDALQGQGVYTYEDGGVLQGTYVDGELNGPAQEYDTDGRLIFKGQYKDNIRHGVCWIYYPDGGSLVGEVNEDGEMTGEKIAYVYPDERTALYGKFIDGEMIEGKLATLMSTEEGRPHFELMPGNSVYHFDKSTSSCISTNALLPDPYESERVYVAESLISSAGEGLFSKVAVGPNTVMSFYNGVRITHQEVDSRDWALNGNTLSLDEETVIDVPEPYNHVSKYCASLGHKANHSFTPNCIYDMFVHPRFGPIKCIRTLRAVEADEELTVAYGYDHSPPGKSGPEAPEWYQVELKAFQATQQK
# Histone-lysine N-methyltransferase SUV39H2 (Homo sapiens), sequence (Q9H5I1 whole entry): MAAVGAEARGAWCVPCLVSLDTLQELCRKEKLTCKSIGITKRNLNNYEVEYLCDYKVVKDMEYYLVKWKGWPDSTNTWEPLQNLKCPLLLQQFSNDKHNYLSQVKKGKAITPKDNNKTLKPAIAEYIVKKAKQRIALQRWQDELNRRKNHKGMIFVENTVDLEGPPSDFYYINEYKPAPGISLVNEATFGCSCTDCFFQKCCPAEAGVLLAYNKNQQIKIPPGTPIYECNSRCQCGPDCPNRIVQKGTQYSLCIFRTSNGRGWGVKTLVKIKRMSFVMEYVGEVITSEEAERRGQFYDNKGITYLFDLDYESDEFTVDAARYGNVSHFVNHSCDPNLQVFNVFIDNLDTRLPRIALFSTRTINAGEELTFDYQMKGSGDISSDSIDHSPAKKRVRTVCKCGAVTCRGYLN
# RNA 5'-monophosphate methyltransferase (Homo sapiens), sequence (Q7Z5W3 whole entry): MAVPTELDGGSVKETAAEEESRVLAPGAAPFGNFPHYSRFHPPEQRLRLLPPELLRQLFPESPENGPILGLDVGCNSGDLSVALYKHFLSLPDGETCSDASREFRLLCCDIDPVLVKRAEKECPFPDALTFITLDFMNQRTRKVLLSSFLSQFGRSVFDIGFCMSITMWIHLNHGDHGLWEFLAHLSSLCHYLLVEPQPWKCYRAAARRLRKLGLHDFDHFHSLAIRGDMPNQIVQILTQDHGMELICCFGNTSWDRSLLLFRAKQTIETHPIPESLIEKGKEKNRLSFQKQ
# Protein arginine N-methyltransferase 7 (Homo sapiens), sequence (Q9NVM4 whole entry): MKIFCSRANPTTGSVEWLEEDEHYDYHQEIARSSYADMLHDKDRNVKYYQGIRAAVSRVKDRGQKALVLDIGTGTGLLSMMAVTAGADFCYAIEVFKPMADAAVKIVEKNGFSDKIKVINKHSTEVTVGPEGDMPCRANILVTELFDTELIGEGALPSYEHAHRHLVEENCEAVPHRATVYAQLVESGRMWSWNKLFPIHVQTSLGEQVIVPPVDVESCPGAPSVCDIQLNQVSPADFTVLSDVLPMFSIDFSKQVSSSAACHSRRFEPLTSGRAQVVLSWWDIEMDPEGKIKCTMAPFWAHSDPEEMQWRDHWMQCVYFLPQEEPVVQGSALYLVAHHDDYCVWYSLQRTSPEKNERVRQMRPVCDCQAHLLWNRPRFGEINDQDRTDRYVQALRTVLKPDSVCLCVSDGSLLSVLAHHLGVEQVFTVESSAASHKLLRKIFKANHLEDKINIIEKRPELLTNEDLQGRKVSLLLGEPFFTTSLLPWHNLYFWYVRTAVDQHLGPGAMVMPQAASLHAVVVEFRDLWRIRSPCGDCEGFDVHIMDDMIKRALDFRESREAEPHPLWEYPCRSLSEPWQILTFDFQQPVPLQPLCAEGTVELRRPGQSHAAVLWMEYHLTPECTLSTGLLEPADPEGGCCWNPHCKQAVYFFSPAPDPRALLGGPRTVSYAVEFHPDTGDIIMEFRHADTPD
# DNMT3B-DNMT3L complex (Homo sapiens), sequence (Q9UJW3 whole entry, looked up, other chains not shown): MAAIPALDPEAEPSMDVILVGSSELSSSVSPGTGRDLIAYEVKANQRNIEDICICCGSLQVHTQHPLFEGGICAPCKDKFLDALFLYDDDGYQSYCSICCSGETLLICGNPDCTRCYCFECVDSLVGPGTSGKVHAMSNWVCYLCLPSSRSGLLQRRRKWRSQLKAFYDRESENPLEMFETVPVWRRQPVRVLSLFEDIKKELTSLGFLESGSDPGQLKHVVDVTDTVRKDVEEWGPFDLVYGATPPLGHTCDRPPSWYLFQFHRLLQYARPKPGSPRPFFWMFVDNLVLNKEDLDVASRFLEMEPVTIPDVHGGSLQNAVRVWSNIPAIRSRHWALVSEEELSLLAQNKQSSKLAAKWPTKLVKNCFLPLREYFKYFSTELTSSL
compound,measurement,setting,value
CCN(C(=O)CO)[C@H]1CN(/C(=N\C#N)Nc2cccc(OC(F)F)c2)N=C1c1ccc(Cl)c(Cl)c1,inhibition,[1],inactive
same,inhibition,[2],inactive
same,T/C,Mus musculus [3],0.73
same,Activity,KYSE-150 [4],inactive
same,inhibition,[5],inactive
same,inhibition,[6],inactive
same,inhibition,[7],inactive
same,deltaTm,[8],7.1 K
same,T/C,Mus musculus [9],0.71
same,inhibition,[10],inactive
same,Activity,KYSE-150 cell line,inactive
same,T/C,Mus musculus [11],0.43
same,inhibition,Mus musculus [12],Active
same,inhibition,[13],inactive
same,Time,Mus musculus [14],9 h
same,bioavailability,[15],24%
same,clearance,[16],26.7 mL/min/kg
same,Activity,KYSE-150 [17],Active
same,Activity,Mus musculus [18],Non-toxic
same,inhibition,[19],inactive
same,Activity,KYSE-150 [20],inactive
same,inhibition,[21],inactive
same,Activity,A2780,inactive
same,Time,Mus musculus [22],9 h
same,inhibition,[23],inactive
same,CLH,Hepatocyte,41.7 mL/min/kg
same,inhibition,[24],inactive
same,inhibition,[25],inactive
same,Activity,[26],Non-toxic
same,Activity,U2OS,Active
